Reference: ChEMBL document CHEMBL1123430, “Potential tumor- or organ-imaging agents. 26. Polyiodinated 2-substituted triacylglycerols as hepatographic agents” (J Med Chem, 1986)

Assays:
Rattus norvegicus [1] = experiment: Distribution of radioactivity of radiolabeled compound in blood of female rats 5 minutes after intravenous administration; assay type: ADME, organism-based; conditions: in vivo
Rattus norvegicus [2] = experiment: Distribution of radioactivity of radiolabeled compound in heart of female rats 30 minutes after intravenous administration; assay type: ADME, organism-based; conditions: in vivo, 0.5 h
Rattus norvegicus [3] = experiment: Distribution of radioactivity of radiolabeled compound in blood of female rats 30 minutes after intravenous administration; assay type: ADME, organism-based; conditions: in vivo, 0.5 h
Rattus norvegicus [4] = experiment: Distribution of radioactivity of radiolabeled compound in heart of female rats 5 minutes after intravenous administration; assay type: ADME, organism-based; conditions: in vivo
Rattus norvegicus [5] = experiment: Distribution of radioactivity of radiolabeled compound in kidney of female rats 30 minutes after intravenous administration; assay type: ADME, organism-based; conditions: in vivo, 0.5 h
Rattus norvegicus [6] = experiment: Distribution of radioactivity of radiolabeled compound in kidney of female rats 5 minutes after intravenous administration; assay type: ADME, organism-based; conditions: in vivo
Rattus norvegicus [7] = experiment: Distribution of radioactivity of radiolabeled compound in liver of female rats 30 minutes after intravenous administration; assay type: ADME, organism-based; conditions: in vivo, 0.5 h
Rattus norvegicus [8] = experiment: Distribution of radioactivity of radiolabeled compound in liver of female rats 5 minutes after intravenous administration; assay type: ADME, organism-based; conditions: in vivo
Rattus norvegicus [9] = experiment: Distribution of radioactivity of radiolabeled compound in lung of female rats 30 minutes after intravenous administration; assay type: ADME, organism-based; conditions: in vivo, 0.5 h
Rattus norvegicus [10] = experiment: Distribution of radioactivity of radiolabeled compound in lung of female rats 5 minutes after intravenous administration; assay type: ADME, organism-based; conditions: in vivo
Rattus norvegicus [11] = experiment: Percentage […]/CH3OH extract of the radiolabeled compound in rat liver 30 minutes after iv administration (+/-SEM); assay type: functional
Method in brief: (§1)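 Liver and plasma were taken at 5 or 30 min. Plasma was extracted by a modified Folch procedure, and liver was homogenized and extracted. Extracts were run on TLC in hexane/ethyl acetate (5:2) for esters or THF/hexane (1:1) for acids, with unlabeled compound as reference. Plates were cut into 1-cm strips and counted. Values are percent ± SEM, n = 3-5.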

Rattus norvegicus [12] = experiment: Percentage […]/CH3OH extract of the radiolabeled compound in rat liver 5 minutes after iv administration (+/-SEM); assay type: functional; method in brief: as §1
Rattus norvegicus [13] = experiment: Percentage […]/CH3OH extract of the radiolabeled compound in rat plasma 30 minutes after iv administration (+/-SEM); assay type: functional; method in brief: as §1
Rattus norvegicus [14] = experiment: Percentage […]/CH3OH extract of the radiolabeled compound in rat plasma 5 minutes after iv administration (+/-SEM); assay type: functional; method in brief: as §1
Rattus norvegicus [15] = experiment: Percentage parent compound in rat liver 30 minutes after iv administration of the radiolabeled compound by thin-layer chromatography; assay type: functional; method in brief: as §1
Rattus norvegicus [16] = experiment: Percentage parent compound in rat liver 5 minutes after iv administration of the radiolabeled compound by thin-layer chromatography; assay type: functional; method in brief: as §1
Rattus norvegicus [17] = experiment: Percentage parent compound in rat plasma 30 minutes after iv administration of the radiolabeled compound by thin-layer chromatography; assay type: functional; method in brief: as §1
Rattus norvegicus [18] = experiment: Percentage parent compound in rat plasma 5 minutes after iv administration of the radiolabeled compound by thin-layer chromatography; assay type: functional; method in brief: as §1
Rattus norvegicus [19] = experiment: Polyacrylamide Gel Electrophoresis (PAGE) analysis of rat plasma after intravenous administration of radiolabeled compound concentration of below albumin […]; assay type: functional, organism-based
Method in brief: (§2)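 ¹²⁵I-labeled compound, radioiodinated by exchange in a pivalic acid melt, solubilized in normal saline with Tween 20 and given iv to adult female Sprague–Dawley rats (200–250 g), 5–30 μCi/animal, 3–4 rats per time point. Plasma was run on polyacrylamide gels. Gels were sectioned and gamma counted. Radioactivity per band (stacking gel, LDL, HDL, albumin, below albumin) is given as % of total applied; mean ± SEM, n = 3-5.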

Rattus norvegicus [20] = experiment: Polyacrylamide Gel Electrophoresis (PAGE) analysis of rat plasma 30 minutes after intravenous administration of radiolabeled compound (below albumin); assay type: functional, organism-based
Method in brief: (§3)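 Gels were sectioned and counted in a γ counter. Radioactivity in each band (stacking gel, LDL, HDL, albumin, below albumin) is expressed as a percentage of the total radioactivity applied to the gel, ± SEM, n = 3-5.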

Rattus norvegicus [21] = experiment: Polyacrylamide Gel Electrophoresis (PAGE) analysis of rat plasma 30 minutes after intravenous administration of radiolabeled compound in albumin; assay type: functional, organism-based; method in brief: as §3
Rattus norvegicus [22] = experiment: Polyacrylamide Gel Electrophoresis (PAGE) analysis of rat plasma 30 minutes after intravenous administration of radiolabeled compound in high density lipoprotein; assay type: functional, organism-based; method in brief: as §3
Rattus norvegicus [23] = experiment: Polyacrylamide Gel Electrophoresis (PAGE) analysis of rat plasma 30 minutes after intravenous administration of radiolabeled compound in low-density lipoprotein; assay type: functional, organism-based; method in brief: as §3
Rattus norvegicus [24] = experiment: Polyacrylamide Gel Electrophoresis (PAGE) analysis of rat plasma 30 minutes after intravenous administration of radiolabeled compound in stacking gel; assay type: functional, organism-based; method in brief: as §3
Rattus norvegicus [25] = experiment: Polyacrylamide Gel Electrophoresis (PAGE) analysis of rat plasma 5 minutes after intravenous administration of radiolabeled compound (below albumin); assay type: functional, organism-based; method in brief: as §2
Rattus norvegicus [26] = experiment: Polyacrylamide Gel Electrophoresis (PAGE) analysis of rat plasma 5 minutes after intravenous administration of radiolabeled compound in high density lipoprotein; assay type: functional, organism-based; method in brief: as §2
Rattus norvegicus [27] = experiment: Polyacrylamide Gel Electrophoresis (PAGE) analysis of rat plasma 5 minutes after intravenous administration of radiolabeled compound in low-density lipoprotein; assay type: functional, organism-based; method in brief: as §2
Rattus norvegicus [28] = experiment: Polyacrylamide Gel Electrophoresis (PAGE) analysis of rat plasma 5 minutes after intravenous administration of radiolabeled compound in stacking gel; assay type: functional, organism-based; method in brief: as §2
Rattus norvegicus [29] = experiment: Polyacrylamide Gel Electrophoresis (PAGE) analysis of rat plasma 5 min after intravenous administration of radiolabeled compound in albumin; assay type: functional, organism-based; method in brief: as §3
Rattus norvegicus [30] = experiment: Distribution of radioactivity of radiolabeled compound in heart of female rats 30 minutes after intravenous administration at; assay type: ADME, organism-based; conditions: in vivo, 0.5 h
Rattus norvegicus [31] = experiment: Percentage […]/CH3OH extract of the radiolabeled compound in rat liver 30 minutes after iv administration; assay type: functional; method in brief: as §1
Rattus norvegicus [32] = experiment: Percentage […]/CH3OH extract of the radiolabeled compound in rat liver 5 minutes after iv administration; assay type: functional; method in brief: as §1
Rattus norvegicus [33] = experiment: Percentage […]/CH3OH extract of the radiolabeled compound in rat plasma 30 minutes after iv administration; assay type: functional; method in brief: as §1
Rattus norvegicus [34] = experiment: Percentage […]/CH3OH extract of the radiolabeled compound in rat plasma 5 minutes after iv administration; assay type: functional; method in brief: as §1
Rattus norvegicus [35] = experiment: Polyacrylamide Gel Electrophoresis (PAGE) analysis of rat plasma 30 min after intravenous administration of radiolabeled compound in low-density lipoprotein; assay type: functional, organism-based; method in brief: as §3
Rattus norvegicus [36] = experiment: Polyacrylamide Gel Electrophoresis (PAGE) analysis of rat plasma 30 min after intravenous administration of radiolabeled compound in stacking gel; assay type: functional, organism-based; method in brief: as §3
Rattus norvegicus [37] = experiment: Polyacrylamide Gel Electrophoresis (PAGE) analysis of rat plasma 5 min after intravenous administration of radiolabeled compound (below albumin); assay type: functional, organism-based; method in brief: as §3
Rattus norvegicus [38] = experiment: Polyacrylamide Gel Electrophoresis (PAGE) analysis of rat plasma 30 min after intravenous administration of radiolabeled compound (below albumin); assay type: functional, organism-based; method in brief: as §3
Rattus norvegicus [39] = experiment: Polyacrylamide Gel Electrophoresis (PAGE) analysis of rat plasma 30 min after intravenous administration of radiolabeled compound in albumin; assay type: functional, organism-based; method in brief: as §3

Structure (SMILES)	Dose (Rattus norvegicus [1])	Dose (Rattus norvegicus [3])	Dose (Rattus norvegicus [4])	Dose (Rattus norvegicus [5])	Dose (Rattus norvegicus [6])	Dose (Rattus norvegicus [7])	Dose (Rattus norvegicus [8])	Dose (Rattus norvegicus [9])	Dose (Rattus norvegicus [10])	Activity (Rattus norvegicus [15])	Activity (Rattus norvegicus [16])	Activity (Rattus norvegicus [17])	Activity (Rattus norvegicus [18])	Concentration (Rattus norvegicus [22])	Concentration (Rattus norvegicus [26])	Concentration (Rattus norvegicus [27])	Concentration (Rattus norvegicus [28])	Concentration (Rattus norvegicus [29])	also measured
CCCCCCCCCCCCCCCC(=O)OCC(COC(=O)CCCCCCCCCCCCCCC)OC(=O)CCc1c(I)cc(I)c(N)c1I	5.99%	3.23%	1.34%	1.65%	1.18%	1.22%	1.74%	0.93%	1.2%	47.7%	72.5%	86.1%	75.5%	48.9%	57.1	20.2%	4.6%	14.6	Dose (Rattus norvegicus [2]): 2.43%; Activity (Rattus norvegicus [11]): 52.1%; Activity (Rattus norvegicus [12]): 68.4%; Activity (Rattus norvegicus [13]): 69.4%; Activity (Rattus norvegicus [14]): 79.1%; Concentration (Rattus norvegicus [19]): 69.4 [middle of 4 runs]; Concentration (Rattus norvegicus [20]): 4.4; Concentration (Rattus norvegicus [21]): 27; Concentration (Rattus norvegicus [23]): 15.7%; Concentration (Rattus norvegicus [24]): 4%; Concentration (Rattus norvegicus [25]): 2.4
CCCCCCCCCCCCCCCC(=O)OCC(COC(=O)CCCCCCCCCCCCCCC)OC(=O)CCCCCCCCCCCCCCCCc1c(I)cc(I)c(N)c1I	2.5%	1.42%	0.49%	1.29%	0.42%	5.97%	4.07%	1.72%	3.16%	40.8%	24%	23.8%	32.6%	27%	48.1	12.6%	4.6%	32.1	Dose (Rattus norvegicus [30]): 0.74%; Activity (Rattus norvegicus [31]): 47.2%; Activity (Rattus norvegicus [32]): 44.3%; Activity (Rattus norvegicus [33]): 71.3%; Activity (Rattus norvegicus [34]): 83.8%; Concentration (Rattus norvegicus [35]): 8.6; Concentration (Rattus norvegicus [36]): 10.9; Concentration (Rattus norvegicus [37]): 2.7; Concentration (Rattus norvegicus [38]): 9; Concentration (Rattus norvegicus [39]): 44.6
